Results as given in article PMC6172447 (iScience, 2018).

How the values were obtained:
U2OS cells [1] = experiment: Autophagic turnover, BafA1-induced LC3B-II accumulation by immunoblotting; assay type: cell-based, human
U2OS cells [2] = experiment: Phagophore formation, endogenous ATG12 immunofluorescence; assay type: cell-based, human
[3] = system: U2OS cells stably expressing EGFP-DFCP1; experiment: Omegasome formation, EGFP-DFCP1 puncta by live-cell fluorescent microscopy; assay type: cell-based, human
How it was run: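 U2OS cells stably expressing EGFP-DFCP1 were given vehicle or 100 nM AZD8055, with or without 5 μM test compound, for 2.5 hr. They were imaged live by fluorescence microscopy in the green FITC channel. EGFP-DFCP1 objects per cell were counted in 20–25 cells per condition. Mean ± SEM; two-tailed unpaired t test.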

[4] = system: nutrient-starved murine embryonic fibroblasts; conditions: 1 μM, ref Petherick et al., 2015; cited from earlier work
ULK1 = conditions: ref Egan et al., 2015; cited from earlier work
AMPK = experiment: KinaseProfiler radiometric assay, AMPK; assay type: biochemical, human; conditions: selectivity profiling, 40 nM ULK-101 or 15 nM ULK-100
[5] = system: 327 recombinant human kinases; experiment: KinaseProfiler radiometric selectivity profiling, wild-type human kinase panel; assay type: biochemical; conditions: 326 non-ULK1 kinases; 500 nM SBI-0206965, 40 nM ULK-101, or 15 nM ULK-100
[6] = 5 μM ULK-101 co-treatment with 100 nM AZD8055, 2.5 hr

Q: What does the source list for `COc1ccc(-c2ccc3c(N4CCOC[C@@H]4C)nc(N4CCOC[C@@H]4C)nc3n2)cc1CO` [AZD8055, reference compound]?
A: Increase in BafA1-induced LC3B-II accumulation (U2OS cells [1]; 100 nM AZD8055, within 1 hr): over 2 fold; ATG12-positive puncta formation (U2OS cells [2]; 100 nM AZD8055, 2.5 hr): distinct ATG12-positive puncta; Increase in abundance of DFCP1-positive puncta ([3]; 100 nM AZD8055, 2.5 hr, vs vehicle): over 3 fold

Q: With `CN1CCc2cc(Nc3ncc(C4CC4)c(NCCCNC(=O)C4CCC4)n3)ccc2C1` [MRT68921] as the compound, how does the “Effect on BafA1-induced LC3-II accumulation” value [4] read?
A: block BafA1-induced LC3-II accumulation

Q: Which “Effect on Beclin 1 Ser15 phosphorylation in cells” value (ULK1) does the source give for `CNC(=O)c1ccccc1Oc1nc(Nc2cc(OC)c(OC)c(OC)c2)ncc1Br` [SBI-0206965] here?
A: reduce Beclin 1 Ser15 phosphorylation

Q: Which “AMPK inhibition in vitro” value (AMPK) does the source give for `CC(C)[C@H](NC(=O)c1cc(-c2cnn3cc(-c4ccc(OCCN5CCCCC5)cc4)cnc23)cs1)C(F)(F)F` [ULK-100] here?
A: inhibited

Q: For `O=C(N[C@@H](C1CC1)C(F)(F)F)c1cc(-c2cnn3cc(-c4ccc(F)cc4)cnc23)cs1` [ULK-101], which “Number of other kinases inhibited at least 75% as well as ULK1” value [5] is on record?
A: four

Q: And the “Effect on AZD8055-induced increase of BafA1-induced LC3B-II accumulation” value (U2OS cells [1]; 5 μM ULK-101 with 100 nM AZD8055, 3 hr)?
A: negated

Q: And the “Effect on AZD8055-induced ATG12-positive puncta” value (U2OS cells [2]; [6])?
A: strongly suppressed

Q: What about the “AMPK inhibition in vitro” value (AMPK) of the same compound?
A: spared

Q: What about the “Effect on AZD8055-induced formation of DFCP1-positive structures” value [3, 6] of the same compound?
A: completely abrogated
